# Laboratory results reported in ChEMBL document CHEMBL4825700, “A comprehensive assessment of a new series of 5',6'-difluorobenzotriazole-acrylonitrile derivatives as microtubule targeting agents (MTAs)” (Eur J Med Chem, 2021).
# The source made the active and inactive calls.
# What was measured:
# [1] = system: Panel CNS (Carcinoma cell lines); assay: Antiproliferative activity against human CNS cancer cells assessed as reduction in cell viability measured after 24 to 48 hrs by XTT assay; assay type: functional; conditions: time 24-48 hrs; for CC50: read-out: LC50 (the source's name)
# CCRF-CEM [2] = assay: Antiproliferative activity against human CCRF-CEM cells assessed as inhibition of cell growth at 10 uM measured after 24 to 48 hrs by XTT assay; assay type: functional; conditions: time 24-48 hrs, read-out: GI
# Summary of the method: (§1)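 NCI60 panel screen by the NCI Developmental Therapeutics Program: single dose of 10 µM first; compounds meeting inhibition criteria retested at five 10-fold dilutions, 100 µM to 0.01 µM; GI50, TGI and LC50 derived.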
# [3] = Antiproliferative against human melanoma cells assessed as reduction in cell growth incubated for 24 to 48 hrs by XTT assay; assay type: functional; conditions: Panel melanoma (Carcinoma cell lines), time 24-48 hrs; for CC50: read-out: LC50 (the source's name); summary of the method: as §1
# [4] = Antiproliferative against human breast cancer cells assessed as reduction in cell growth incubated for 24 to 48 hrs by XTT assay; assay type: functional, Panel breast (Carcinoma cell lines); conditions: Breast carcinoma cell, time 24-48 hrs; summary of the method: as §1
# [5] = Antiproliferative activity against human NSC lung cancer cells assessed as reduction in cell viability measured after 24 to 48 hrs by XTT assay; assay type: functional; conditions: Non-small cell lung cancer cell line, time 24-48 hrs; for CC50: read-out: LC50 (the source's name)
# [6] = Antiproliferative activity against human leukemia cells assessed as reduction in cell viability measured after 24 to 48 hrs by XTT assay; assay type: functional; conditions: Panel leukemia (Carcinoma cell lines), time 24-48 hrs; for CC50: read-out: LC50 (the source's name)
# CCRF-CEM [7] = assay: Antiproliferative activity against human CCRF-CEM cells assessed as inhibition of cell proliferation measured after 96 hrs by MTT assay; assay type: functional, cell-based
# U-251 = assay: Antiproliferative activity against human U-251 cells assessed as lethality measured after 24 to 48 hrs by XTT assay; assay type: functional; conditions: time 24-48 hrs
# Summary of the method: (§2)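 NCI60 screen run by the NCI Developmental Therapeutics Program. A single 10 µM dose was first tested across the full 60-cell-line panel. Compounds meeting the inhibition selection criteria were then retested at five 10-fold dilutions from 100 µM to 0.01 µM. GI50, TGI and LC50 were reported as molar concentrations for each tumour-type group.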
# HeLa [8] = assay: Induction of cell cycle arrest in human HeLa cells assessed as accumulation of cells at G0/G1 phase at 5 uM incubated for 24 hrs by 7-AAD staining based flow cytometry analysis (reference value: 65%); assay type: functional
# Summary of the method: (§3)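 HeLa seeded at 50% confluence, treated after 24 h with 5 or 10 µM for 24 or 48 h. Adherent plus floating cells fixed in ice-cold 70% ethanol overnight at -20 °C, stained with 7-AAD 20 min at room temperature; 20000 events per sample by flow cytometry; phase percentages compared with control.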
# HeLa [9] = assay: Induction of incomplete cytokinesis with increased cell dimension in human HeLa cells at 0.3 uM measured after 48 hrs by fluorescence microscopy; assay type: functional, cell-based
# HeLa [10] = assay: Induction of cell cycle arrest in human HeLa cells assessed as accumulation of cells at G2/M phase at 5 uM incubated for 48 hrs by 7-AAD staining based flow cytometry analysis (reference value: 30%); assay type: functional; summary of the method: as §3
# [11] = system: Panel NCI-60 (60 carcinoma cell lines); assay: Antiproliferative against human NCI-60 cells assessed as reduction in cell growth incubated for 24 to 48 hrs by XTT assay; assay type: functional; conditions: time 24-48 hrs; summary of the method: as §1
# HeLa [12] = assay: Induction of cell cycle arrest in human HeLa cells assessed as accumulation of cells at G0/G1 phase at 10 uM incubated for 24 hrs by 7-AAD staining based flow cytometry analysis (reference value: 65%); assay type: functional; summary of the method: as §3
# [13] = Antiproliferative activity against human colon cancer cells assessed as reduction in cell viability measured after 24 to 48 hrs by XTT assay; assay type: functional, Panel colon (Carcinoma cell lines); conditions: Colon carcinoma cell, time 24-48 hrs
# NCI-H522 = assay: Antiproliferative activity against human NCI-H522 cells assessed as reduction in cell growth at […] measured after 24 to 48 hrs by XTT assay; assay type: functional; conditions: time 24-48 hrs, read-out: GI; summary of the method: as §1
# HeLa [14] = assay: Induction of cell cycle arrest in human HeLa cells assessed as accumulation of cells at S phase at 5 uM incubated for 48 hrs by 7-AAD staining based flow cytometry analysis (reference value: 5%); assay type: functional; summary of the method: as §3
# HeLa [15] = assay: Induction of cell cycle arrest in human HeLa cells assessed as accumulation of cells at G2/M phase at 10 uM incubated for 48 hrs by 7-AAD staining based flow cytometry analysis (reference value: 30%); assay type: functional; summary of the method: as §3
# [16] = Antiproliferative against human renal cancer cells assessed as reduction in cell growth incubated for 24 to 48 hrs by XTT assay; assay type: functional; conditions: Panel renal (Carcinoma cell lines), time 24-48 hrs; summary of the method: as §1
# HeLa [17] = assay: Induction of cell cycle arrest in human HeLa cells assessed as accumulation of cells at G0/G1 phase at 5 uM incubated for 48 hrs by 7-AAD staining based flow cytometry analysis (reference value: 65%); assay type: functional; summary of the method: as §3
# A549 = assay: Antiproliferative activity against human A549 cells assessed as reduction in cell growth at 4 to 16 uM incubated for 72 hrs in presence of extrusion-pump inhibitor, SS26 by CellTox based fluorescence analysis; assay type: functional; conditions: dose 4-16 µM
# Summary of the method: (§4)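 A498, A-704, A549 and HT1197 cells (DMEM high glucose, 10% FBS, 37 °C, 5% CO2) plated 500/well with SiR-DNA 0.5 µM and CellTox Green 0.8x, treated next day at 1, 2, 4, 8, 16 µM alone or with EPI SS26 at fixed 1 µM, 0.3% DMSO. Nuclei and dead cells imaged at 0, 24, 48, 72 h; percentage growth calculated; three technical replicates.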
# [18] = Antiproliferative against human prostate cancer cells assessed as reduction in cell growth incubated for 24 to 48 hrs by XTT assay; assay type: functional; conditions: Panel prostate (Carcinoma cell lines), time 24-48 hrs; summary of the method: as §1
# HeLa [19] = assay: Induction of cell cycle arrest in human HeLa cells assessed as accumulation of cells at S phase at 5 uM incubated for 24 hrs by 7-AAD staining based flow cytometry analysis (reference value: 5%); assay type: functional; summary of the method: as §3
# HeLa [20] = assay: Induction of cell cycle arrest in human HeLa cells assessed as accumulation of cells at S phase at 10 uM incubated for 48 hrs by 7-AAD staining based flow cytometry analysis (reference value: 5%); assay type: functional; summary of the method: as §3
# HT1197 = assay: Antiproliferative activity against human HT1197 cells assessed as reduction in cell growth at 4 to 16 uM incubated for 72 hrs in presence of extrusion-pump inhibitor, SS26 by CellTox based fluorescence analysis; assay type: functional; conditions: dose 4-16 µM; summary of the method: as §4
# Tubulin (Homo sapiens) [21] = target: T1, Tubulin (Homo sapiens) (UniProt P68371+Q9H4B7+P0DPH7+P68366+Q13509+Q71U36+P04350+Q3ZCM7+P07437+P68363+Q9BQE3+Q6PEY2+Q13885+Q9BVA1+Q9BUF5); assay: Disruption of microtubules in human HeLa cells assessed as beta-tubulin disassembly at 50 to 500 nM incubated for 24 hrs by high-content confocal microscopy; assay type: cell-based; conditions: dose 50-500 nM
# Summary of the method: (§5)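 HeLa treated 24 h at 10, 25, 50, 100 and 500 nM, stained for β-tubulin and nuclei (DAPI), imaged by high-content confocal microscopy; tubulin disassembly and cell dimension compared with controls.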
# HeLa [22] = assay: Antiproliferative activity against human HeLa cells assessed as reduction in cell viability measured after 48 hrs by XTT assay; assay type: functional, cell-based
# Summary of the method: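 HeLa (DMEM, 10% FBS, 37 °C, 5% CO2) seeded 1500 cells/well, treated 24 h later at 0.1–5 µM for 24 and 48 h; DMSO vehicle as control. XTT reagent 4 h at 37 °C, absorbance at 490 nm; IC50 calculated from viability; more than three independent experiments, each in triplicate.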
# HeLa [23] = assay: Induction of cell cycle arrest in human HeLa cells assessed as accumulation of cells at G0/G1 phase at 10 uM incubated for 48 hrs by 7-AAD staining based flow cytometry analysis (reference value: 65%); assay type: functional; summary of the method: as §3
# Sus scrofa [24] = organism: Sus scrofa; assay: Inhibition of pig tubulin polymerization measuring every 20 sec for 30 mins by fluorescence based analysis
# [25] = Antiproliferative against human ovarian cancer cells assessed as reduction in cell growth incubated for 24 to 48 hrs by XTT assay; assay type: functional, Panel ovarian (Carcinoma cell lines); conditions: Ovarian carcinoma cell, time 24-48 hrs; summary of the method: as §1
# HeLa [26] = assay: Induction of cell cycle arrest in human HeLa cells assessed as accumulation of cells at S phase at 10 uM incubated for 24 hrs by 7-AAD staining based flow cytometry analysis (reference value: 5%); assay type: functional; summary of the method: as §3
# [27] = system: Panel CNS (Carcinoma cell lines); assay: Antiproliferative activity against human CNS cancer cells assessed as lethality measured after 24 to 48 hrs by XTT assay; assay type: functional; conditions: time 24-48 hrs; summary of the method: as §2
# Tubulin (Homo sapiens) [28] = target: T1, Tubulin (Homo sapiens); assay: Disruption of microtubules in human HeLa cells assessed as increase in cytoplasmic dimensions at 50 nM incubated for 24 hrs by high-content confocal microscopy relative to control; assay type: cell-based; summary of the method: as §5
# A704 = assay: Antiproliferative activity against human A704 cells assessed as reduction in cell growth at 4 to 16 uM incubated for 48 to 72 hrs in presence of extrusion-pump inhibitor, SS26 by CellTox based fluorescence analysis; assay type: functional; conditions: dose 4-16 µM, time 48-72 hrs; summary of the method: as §4
# A498 = assay: Antiproliferative activity against human A498 cells assessed as reduction in cell growth at 4 to 16 uM incubated for 72 hrs in presence of extrusion-pump inhibitor, SS26 by CellTox based fluorescence analysis; assay type: functional; conditions: dose 4-16 µM; summary of the method: as §4
# HeLa [29] = assay: Induction of cell cycle arrest in human HeLa cells assessed as accumulation of cells at G2/M phase at 10 uM incubated for 24 hrs by 7-AAD staining based flow cytometry analysis (reference value: 30%); assay type: functional; summary of the method: as §3
# HeLa [30] = assay: Induction of cell cycle arrest in human HeLa cells assessed as accumulation of cells at G2/M phase at 5 uM incubated for 24 hrs by 7-AAD staining based flow cytometry analysis (reference value: 30%); assay type: functional; summary of the method: as §3
# Sus scrofa [31] = organism: Sus scrofa; assay: Displacement of colchicine from pig tubulin assessed as reduction in colchicine effectiveness on tubulin assembly measured every 20 secs for 30 mins by fluorescence based analysis
# [32] = read-out: LC50 (the source's name)
compound,measurement,setting,value
N#C/C(=C\c1cccc2cnccc12)n1nnc2ccccc21,GI50,[1],184 nM
same,TGI,[1],≥ 3610 nM
same,CC50,[1],> 100000 nM
same,inhibition of growth at 10 µM,CCRF-CEM [2],100%
same,GI50,[3],2040 nM
same,TGI,[3],> 100000 nM
same,CC50,[3],> 100000 nM
same,GI50,[4],557 nM
same,LC50,[4],> 100000 nM
same,TGI,[4],≥ 2840 nM
same,GI50,[5],532 nM
same,TGI,[5],≥ 5130 nM
same,CC50,[5],> 100000 nM
same,GI50,[6],253 nM
same,TGI,[6],≥ 24300 nM
same,CC50,[6],> 100000 nM
COc1ccc(/C=C(\C#N)n2nnc3ccccc32)cc1,IC50,CCRF-CEM [7],200 nM
Cc1ccc(/C=C(\C#N)n2nnc3cc(F)c(F)cc32)cc1,Activity,U-251,>=90%
same,Activity,HeLa [8],39%
same,Activity,HeLa [9],Active
same,GI50,[1],1480 nM
same,TGI,[1],2940 nM
same,CC50,[1],≥ 5830 nM
same,Activity,HeLa [10],50%
same,GI50,[11],≤ 100 nM
same,TGI,[11],≤ 1000 nM
same,CC50,[11]; [32],≤ 1000 nM
same,Activity,HeLa [12],20%
same,GI50,[3],360 nM
same,TGI,[3],≥ 100000 nM
same,CC50,[3],≥ 7670 nM
same,GI50,[13],421 nM
same,TGI,[13],1530 nM
same,CC50,[13]; [32],≥ 5800 nM
same,inhibition of growth,NCI-H522,93%
same,Activity,HeLa [14],9%
same,GI50,[4],1160 nM
same,LC50,[4],> 100000 nM
same,TGI,[4],≥ 5390 nM
same,Activity,HeLa [15],87%
same,GI50,[16],1770 nM
same,TGI,[16],7410 nM
same,CC50,[16]; [32],≥ 36700 nM
same,Activity,HeLa [17],41%
same,Activity,A549,Active
same,GI50,[18],3320 nM
same,TGI,[18],15600 nM
same,CC50,[18]; [32],66200 nM
same,Activity,HeLa [19],7%
same,Activity,HeLa [20],3%
same,Activity,HT1197,Active
same,Activity,Tubulin (Homo sapiens) [21],Active
same,IC50,HeLa [22],3200 nM
same,GI50,[5],291 nM
same,TGI,[5],1120 nM
same,CC50,[5],≥ 6780 nM
same,Activity,HeLa [23],10%
same,inhibition,Sus scrofa [24],Active
same,GI50,[25],1470 nM
same,TGI,[25],≥ 6080 nM
same,CC50,[25]; [32],≥ 33800 nM
same,Activity,HeLa [26],14%
same,Activity,[27],>=90%
same,GI50,[6],391 nM
same,TGI,[6],≥ 871 nM
same,CC50,[6],> 100000 nM
same,fold change (FC),Tubulin (Homo sapiens) [28],3
same,Activity,A704,Active
same,Activity,A498,Active
same,Activity,HeLa [29],66%
same,Activity,HeLa [30],54%
same,Activity,Sus scrofa [31],Active
